According to ChEMBL document CHEMBL1914430, “Synthesis of some new 1,3,5-trisubstituted pyrazolines bearing benzene sulfonamide as anticancer and anti-inflammatory agents” (Bioorg Med Chem Lett, 2011):

Key:
Assay type in all cases: functional
MDA-MB-231 = assay: Anticancer activity against human MDA-MB-231 cells after 48 hrs; conditions: MDA-MB-231, 48 h
In short: (§1)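 NCI Drug Evaluation Branch 60-cell-line screen across leukemia, melanoma, lung, colon, CNS, ovarian, renal, prostate and breast panels. The incubation period is 48 h. Parameters are derived from dose–response data: GI50 is the concentration giving 50% decrease in net growth, TGI is total growth inhibition, and LC50 is net 50% loss of initial cells. Values beyond the tested range are reported as greater or less than the maximum or minimum concentration.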

HT-29 = assay: Anticancer activity against human HT-29 cells after 48 hrs; conditions: HT-29, 48 h; in short: as §1
ACHN = assay: Anticancer activity against human ACHN cells after 48 hrs; in short: as §1
MDA-MB-468 = assay: Anticancer activity against human MDA-MB-468 cells after 48 hrs; conditions: MDA-MB-468, 48 h; in short: as §1
HL-60(TB) = assay: Anticancer activity against human HL-60(TB) cells after 48 hrs; conditions: HL-60, 48 h
In short: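 NCI 60-cell-line panel protocol: cells exposed to compound for 48 h. Initial one-dose screen at 10⁻⁵ M. GI50 = concentration giving 50% decrease in net cell growth. TGI = concentration giving total growth inhibition. LC50 = concentration giving net 50% loss of initial cells at the end of incubation. A value not reached or exceeded is reported as greater or less than the highest or lowest concentration tested.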

SR = assay: Anticancer activity against human SR cells after 48 hrs
In short: (§2)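 NCI 60-line panel protocol with a 48 h incubation. Per line: GI50 = concentration giving 50% decrease in net cell growth; TGI = total growth inhibition; LC50 = net 50% loss of initial cells. When the level was not reached or was exceeded, the value is given as greater or less than the highest or lowest concentration tested.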

HOP-92 = assay: Anticancer activity against human HOP92 cells after 48 hrs; conditions: HOP-92, 48 h; in short: as §1
DU-145 = assay: Anticancer activity against human DU145 cells after 48 hrs; conditions: DU-145, 48 h; in short: as §1
SF-295 = assay: Anticancer activity against human SF295 cells after 48 hrs; conditions: SF-295, 48 h; in short: as §2
CAKI-1 = assay: Anticancer activity against human Caki1 cells after 48 hrs; conditions: CAKI-1, 48 h; in short: as §1
BT-549 = assay: Anticancer activity against human BT549 cells after 48 hrs; conditions: BT-549, 48 h; in short: as §1
NCI-H522 = assay: Anticancer activity against human NCI-H522 cells after 48 hrs; conditions: NCI-H522, 48 h; in short: as §2
Malme-3M = assay: Anticancer activity against human MALME-3M cells after 48 hrs; in short: as §1
SN12C = assay: Anticancer activity against human SN12C cells after 48 hrs; in short: as §2
NCI-H322M = assay: Anticancer activity against human NCI-H322M cells after 48 hrs; in short: as §2
HOP-62 = assay: Anticancer activity against human HOP62 cells after 48 hrs; conditions: HOP-62, 48 h; in short: as §1
U-251 = assay: Anticancer activity against human U251 cells after 48 hrs; conditions: U-251, 48 h
In short: (§3)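 NCI ~60 human tumour cell line panel with a 48 h incubation. GI50 is the concentration giving a 50% fall in net growth, TGI gives total growth inhibition, and LC50 gives a net 50% loss of initial cells. An effect not reached or exceeded is reported as greater or less than the highest or lowest concentration tested.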

RPMI-8226 = assay: Anticancer activity against human RPMI8226 cells after 48 hrs; conditions: RPMI-8226, 48 h; in short: as §2
TK-10 = assay: Anticancer activity against human TK10 cells after 48 hrs; conditions: TK-10, 48 h; in short: as §3
SK-MEL-5 = assay: Anticancer activity against human SK-MEL-5 cells after 48 hrs; conditions: SK-MEL-5, 48 h; in short: as §2
M14 = assay: Anticancer activity against human M14 cells after 48 hrs; conditions: M14, 48 h; in short: as §1
SNB-19 = assay: Anticancer activity against human SNB19 cells after 48 hrs; conditions: SNB-19, 48 h; in short: as §2
OVCAR-5 = assay: Anticancer activity against human OVCAR5 cells after 48 hrs; conditions: OVCAR-5, 48 h; in short: as §2
UO-31 = assay: Anticancer activity against human UO31 cells after 48 hrs; conditions: UO-31, 48 h, read-out: LC50 (the source's name); in short: as §3
HCT-116 = assay: Anticancer activity against human HCT116 cells after 48 hrs; conditions: HCT-116, 48 h; in short: as §1
PC-3 = assay: Anticancer activity against human PC3 cells after 48 hrs; conditions: PC-3, 48 h; in short: as §2
OVCAR-8 = assay: Anticancer activity against human OVCAR8 cells after 48 hrs; conditions: OVCAR-8, 48 h; in short: as §2
UACC-257 = assay: Anticancer activity against human UACC257 cells after 48 hrs; conditions: UACC-257, 48 h; in short: as §3
LOX IMVI = assay: Anticancer activity against human LOXIMVI cells after 48 hrs; in short: as §1
[1] = Anticancer activity against human Hs 578T cells after 48 hrs; in short: as §1
[2] = read-out: LC50 (the source's name)

With Cc1cc(O)c(C2=NN(c3ccc(S(N)(=O)=O)cc3)C(c3ccccc3O)C2)cc1Cl (stereo not drawn) the GI50 (MDA-MB-231) was 2.3 µM, the TGI (MDA-MB-231) was 6.69 µM and the CC50 (MDA-MB-231; [2]) was 29.5 µM. The GI50 (HT-29) was 2.37 µM, the TGI (HT-29) was 5.1 µM and the CC50 (HT-29; [2]) was 12.9 µM. For the same compound, the GI50 (ACHN) was 3.13 µM, the TGI (ACHN) was 11.2 µM and the CC50 (ACHN; [2]) was 33.4 µM. For the same compound, the GI50 (MDA-MB-468) was 2.58 µM, the TGI (MDA-MB-468) was 7.92 µM and the CC50 (MDA-MB-468; [2]) was 37.6 µM. For the same compound, the GI50 (HL-60(TB)) was 2.99 µM, the LC50 (HL-60(TB)) was > 100 µM and the TGI (HL-60(TB)) was 7.32 µM. The GI50 (SR) was 2.22 µM, the LC50 (concentration killing 50% of initial cells) (SR) was > 100 µM and the TGI (SR) was 26.7 µM. For the same compound, the GI50 (HOP-92) was 1.46 µM, the TGI (HOP-92) was 6.51 µM and the CC50 (HOP-92; [2]) was 37.8 µM. For the same compound, the GI50 (DU-145) was 2.41 µM, the LC50 (concentration causing net 50% loss of initial cells) (DU-145) was 10.6 µM and the TGI (DU-145) was 4.95 µM. It also gave a GI50 (SF-295) of 1.66 µM, an LC50 (concentration giving net 50% loss of initial cells) (SF-295) of 8.09 µM and a TGI (SF-295) of 3.67 µM. It also gave a GI50 (CAKI-1) of 1.56 µM, an LC50 (concentration giving 50% net loss of initial cells) (CAKI-1) of 16.6 µM and a TGI (CAKI-1) of 4.44 µM. It also gave a GI50 (BT-549) of 2.47 µM, a TGI (BT-549) of 8.18 µM and a CC50 (BT-549; [2]) of 58.7 µM. For the same compound, the GI50 (NCI-H522) was 2.15 µM, the LC50 (concentration killing 50% of initial cells) (NCI-H522) was 28 µM and the TGI (NCI-H522) was 6.28 µM. The GI50 (Malme-3M) was 2.72 µM, the TGI (Malme-3M) was 7.34 µM and the CC50 (Malme-3M; [2]) was 59.2 µM. It also gave a GI50 (SN12C) of 4.08 µM, an LC50 (SN12C) of 43.1 µM and a TGI (SN12C) of 15.3 µM. The GI50 (NCI-H322M) was 2.5 µM, the LC50 (net 50% loss of initial cells) (NCI-H322M) was 26 µM and the TGI (NCI-H322M) was 7.24 µM. For the same compound, the GI50 (HOP-62) was 1.93 µM, the LC50 (concentration for 50% net loss of initial cells) (HOP-62) was 11.7 µM and the TGI (HOP-62) was 4.5 µM. The GI50 (U-251) was 2.78 µM, the TGI (U-251) was 7.76 µM and the CC50 (U-251; [2]) was 26.9 µM. For the same compound, the GI50 (RPMI-8226) was 2.39 µM, the LC50 (concentration for net 50% loss of initial cells) (RPMI-8226) was > 100 µM and the TGI (RPMI-8226) was 15 µM. For the same compound, the GI50 (TK-10) was 3.3 µM, the LC50 (TK-10) was 27.2 µM and the TGI (TK-10) was 6.85 µM. The GI50 (SK-MEL-5) was 5.69 µM, the LC50 (SK-MEL-5) was 42.7 µM and the TGI (SK-MEL-5) was 18.2 µM. The GI50 (M14) was 1.76 µM, the TGI (M14) was 3.4 µM and the CC50 (M14; [2]) was 6.56 µM. The GI50 (SNB-19) was 4.33 µM, the TGI (SNB-19) was 15.2 µM and the CC50 (SNB-19; [2]) was 39.8 µM. For the same compound, the GI50 (OVCAR-5) was 1.73 µM, the LC50 (OVCAR-5) was 8.12 µM and the TGI (OVCAR-5) was 3.75 µM. It also gave a CC50 (UO-31) of 38.5 µM, a GI50 (HCT-116) of 1.66 µM and a TGI (HCT-116) of 3.02 µM. For the same compound, the CC50 (HCT-116; [2]) was 5.5 µM, the GI50 (PC-3) was 1.33 µM and the TGI (PC-3) was 3.52 µM. It also gave a CC50 (PC-3; [2]) of 9.33 µM, a GI50 (OVCAR-8) of 3.89 µM and a TGI (OVCAR-8) of 16.5 µM. The CC50 (OVCAR-8; [2]) was 91.8 µM, the GI50 (UACC-257) was 6.92 µM and the LC50 (UACC-257) was 59 µM. The TGI (UACC-257) was 22.1 µM, the GI50 (LOX IMVI) was 1.73 µM and the TGI (LOX IMVI) was 3.19 µM. It also gave a CC50 (LOX IMVI; [2]) of 5.87 µM, a GI50 [1] of 4.64 µM and a TGI [1] of 22.5 µM. For the same compound, the CC50 [1, 2] was > 100 µM.
